Data taken from ChEMBL document CHEMBL1137382, “Synthesis and structure-activity relationships of carbazole sulfonamides as a novel class of antimitotic agents against solid tumors” (J Med Chem, 2006).
Activity calls are given as the source filed them. The calls are words filed in the database; no cut-off is given here.

Tests used:
[1] = system: CEM (human); assay: Antiproliferative activity against human CEM cells after 72 hrs
[2] = system: MOLT-3; assay: Antiproliferative activity against human Molt3 cells after 72 hrs; type: functional, cell-based; conditions: MOLT-3, 72 h
Outline: (§1)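 Cells grown in RPMI-1640 with 10% heat-inactivated FCS, penicillin and streptomycin, 5% CO2, 37 °C, used in exponential growth. 5 × 10⁴ cells per well exposed to compound at 0–10 µM for 72 h at 37 °C. IC50 (concentration killing 50% of cells versus untreated controls) determined in duplicate by nonlinear regression.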

[3] = system: Bel-7402; assay: Antiproliferative activity against human Bel7402 cells after 72 hrs; type: functional, cell-based; conditions: Bel-7402, 72 h
Outline: as §1

[4] = Antiproliferative activity against human DND1 cells after 72 hrs; type: functional, cell-based; conditions: DND1, 72 h
Outline: as §1

[5] = system: MCF7; assay: Antiproliferative activity against human MCF7 cells after 72 hrs; type: functional, cell-based; conditions: MCF7, 72 h
Outline: as §1

[6] = system: PC-3; assay: Antiproliferative activity against human PC3 cells after 72 hrs; type: functional, cell-based; conditions: PC-3, 72 h
Outline: as §1

[7] = system: DU-145; assay: Antiproliferative activity against human DU145 cells after 72 hrs; type: functional, cell-based; conditions: DU-145, 72 h
Outline: as §1

[8] = system: DMS-79; assay: Antiproliferative activity against human DMS79 cells after 72 hrs; type: functional, cell-based; conditions: DMS-79, 72 h
Outline: as §1

[9] = system: MCF7; assay: Reduction in tumor volume of human MCF7 cell xenografted in nude mice at 100 mg/kg, ip; type: functional; conditions: Mus musculus, route intraperitoneal
Outline: (§2)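 Female nude mice carry sc xenografts (MCF-7, 8 × 10⁶ cells, after sc estrogen 0.25 mg/mouse 24 h before; or Bel-7402). At 90–120 mm³, mice were randomised into groups of five. Dosing ip q2d for 5–6 weeks, 100 mg/kg for MCF-7 and 60 mg/kg for Bel-7402, with a solvent control. Tumor volume from caliper width and length, mean of n = 5.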

[10] = system: MCF7; assay: Cell cycle arrest in MCF7 cells by accumulation at M phase at 0.22 to 1.1 uM after 24 hrs; type: functional, cell-based; conditions: Homo sapiens
Outline: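 MCF-7 cells exposed at 0.22 µM for up to 24 h. Cells trypsin/EDTA-harvested (1.5 × 10⁶), PBS-washed, RNase-treated (0.5 µg/µL final, 37 °C, 30 min), fixed in ice-cold 70% ethanol ≥12 h at 4 °C, and stained with propidium iodide (0.1 µg/µL final, 4 °C, 60 min). ≥10⁴ events analysed by flow cytometry. Mitotic arrest also scored on Giemsa-stained cytospins by chromosome spreading.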

[11] = system: MCF7; assay: Induction of apoptosis in human MCF7 cell line assessed as increase in cdc2 expression upto 48 hrs; type: functional, cell-based
Outline: (§3)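 MCF-7 cells treated at 0.022–2.2 µM, or at 0.22 µM for 0–48 h. Lysed on ice in Tris/NaCl/NP-40/PMSF/aprotinin buffer and protein measured by Bradford. Blots blocked in 5% milk/TBST and probed with monoclonal antibodies to bcl-2, p53, cdc-2 and cyclin B1, then HRP anti-mouse. Signals detected by ECL on film.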

[12] = system: MCF7; assay: Induction of apoptosis in human MCF7 cell line assessed as increase in cyclin B1 expression upto 48 hrs; type: functional, cell-based
Outline: as §3

[13] = system: MCF7; assay: Induction of apoptosis in human MCF7 cell line assessed as increase in P-p53 expression upto 48 hrs; type: functional, cell-based
Outline: as §3

[14] = system: Bel-7402; assay: Reduction in tumor volume of human Bel7402 cell xenografted in nude mice at 60 mg/kg, ip; type: functional; conditions: Mus musculus, Bel-7402, ip, route intraperitoneal
Outline: as §2

[15] = Toxicity ip dosed mouse; type: organism-based; conditions: in vivo

SMILES: CCn1c2ccccc2c2cc(S(=O)(=O)Nc3cc(OC)cc(OC)c3)ccc21
- IC50 [1]: 974 nM

SMILES: COc1ccc(/C=C\c2cc(OC)c(OC)c(OC)c2)cc1O [COMBRETASTATIN A4]
- IC50 [2]: 9.3 nM
- IC50 [3]: 10 nM
- IC50 [1]: 1.9 nM
- IC50 [4]: 2.5 nM
- IC50 [5]: 12 nM
- IC50 [6]: 2.8 nM
- IC50 [7]: 9.3 nM
- IC50 [8]: 124 nM

SMILES: CCn1c2ccccc2c2cc(S(=O)(=O)Nc3ccc4c(c3)OCO4)ccc21
- IC50 [1]: 6250 nM

SMILES: CCn1c2ccccc2c2cc(S(=O)(=O)Nc3ccc(OC)c(N)c3)ccc21
- IC50 [1]: 2200 nM

SMILES: CCn1c2ccccc2c2cc(S(=O)(=O)Nc3cc(OC)c(Cl)cc3OC)ccc21
- IC50 [2]: 67 nM
- IC50 [3]: 135 nM
- IC50 [1]: 56 nM
- IC50 [4]: 90 nM
- IC50 [5]: 67 nM
- IC50 [6]: 90 nM
- IC50 [7]: 169 nM

SMILES: COc1cc([C@@H]2c3cc4c(cc3[C@H](O)[C@H]3COC(=O)[C@H]23)OCO4)cc(OC)c1OC [PODOFILOX]
- IC50 [2]: 14 nM
- IC50 [3]: 9.1 nM
- IC50 [1]: 7.2 nM
- IC50 [4]: 12 nM
- IC50 [5]: 15 nM
- IC50 [6]: 10 nM
- IC50 [7]: 52 nM
- IC50 [8]: 23 nM

SMILES: CCn1c2ccccc2c2cc(S(=O)(=O)Nc3ccc(OC)cc3OC)ccc21
- IC50 [2]: 48 nM
- IC50 [3]: 96 nM
- IC50 [1]: 57 nM
- IC50 [4]: 120 nM
- IC50 [5]: 48 nM
- IC50 [6]: 144 nM
- IC50 [7]: 144 nM

SMILES: CCn1c2ccccc2c2cc(NS(=O)(=O)c3ccc(OC)cc3N)ccc21
- IC50 [1]: > 10000 nM

SMILES: COc1cc(OC)c(NS(=O)(=O)c2ccc3c(c2)c2ccccc2n3C)c(OC)c1
- IC50 [1]: 70 nM

SMILES: CCn1c2ccccc2c2cc(S(=O)(=O)Nc3cc(OC)c(OC)c(OC)c3)ccc21
- IC50 [2]: 20 nM
- inhibition in vivo at 100 mg/kg [9]: 75%
- IC50 [3]: 201 nM
- IC50 [1]: 56 nM
- IC50 [4]: 89 nM
- Activity [10]: Active
- IC50 [5]: 89 nM
- IC50 [6]: 201 nM
- Activity [11]: Active
- Activity [12]: Active
- IC50 [7]: 603 nM
- Activity [13]: Active
- IC50 [8]: 1900 nM
- inhibition in vivo at 60 mg/kg [14]: 55%
- LD50 [15]: > 500 mg/kg

SMILES: COc1cc(NS(=O)(=O)c2ccc3oc4ccccc4c3c2)cc(OC)c1OC
- IC50 [1]: > 10000 nM

SMILES: CCn1c2ccccc2c2cc(S(=O)(=O)Nc3cc(Cl)c(OC)cc3OC)ccc21
- IC50 [1]: 67 nM

SMILES: CCn1c2ccccc2c2cc(NS(=O)(=O)c3cccc(OC)c3)ccc21
- IC50 [1]: 789 nM

SMILES: CCn1c2ccccc2c2cc(S(=O)(=O)NCc3cc(OC)c(OC)c(OC)c3)ccc21
- IC50 [1]: > 10000 nM

SMILES: CCn1c2ccccc2c2cc(NS(=O)(=O)c3ccc(OC)cc3)ccc21
- IC50 [1]: > 10000 nM

SMILES: COc1cc(NS(=O)(=O)c2ccc3[nH]c4ccccc4c3c2)cc(OC)c1OC
- IC50 [1]: 606 nM

SMILES: CCn1c2ccccc2c2cc(S(=O)(=O)Nc3ccc(OC)c(Cl)c3)ccc21
- IC50 [1]: 482 nM

SMILES: CCn1c2ccccc2c2cc(S(=O)(=O)Nc3ccc(F)cc3)ccc21
- IC50 [1]: 2170 nM

SMILES: COc1cc(NS(=O)(=O)c2ccc3c(c2)c2ccccc2n3C)c(OC)cc1Cl
- IC50 [1]: 46 nM

SMILES: CCn1c2ccccc2c2cc(NS(=O)(=O)c3cccc(C#N)c3)ccc21
- IC50 [1]: 1320 nM

SMILES: CCn1c2ccccc2c2cc(S(=O)(=O)Nc3cc(C(F)(F)F)cc(C(F)(F)F)c3)ccc21
- IC50 [1]: > 10000 nM

SMILES: CCn1c2ccccc2c2cc(NS(=O)(=O)c3ccc(OC)c(OC)c3)ccc21
- IC50 [1]: 2650 nM

SMILES: CCn1c2ccccc2c2cc(S(=O)(=O)Nc3ccc(OC)cc3)ccc21
- IC50 [1]: > 10000 nM

SMILES: COc1cc(NS(=O)(=O)c2ccc3c(c2)c2ccccc2n3C)cc(OC)c1OC
- IC50 [2]: 19 nM
- IC50 [3]: 116 nM
- IC50 [1]: 46 nM
- IC50 [4]: 70 nM
- IC50 [5]: 70 nM
- IC50 [6]: 116 nM
- IC50 [7]: 232 nM
- IC50 [8]: 2090 nM

SMILES: CCn1c2ccccc2c2cc(S(=O)(=O)Nc3ccc(OC)c(OC)c3)ccc21
- IC50 [1]: 2440 nM

SMILES: CCn1c2ccccc2c2cc(NS(=O)(=O)c3ccc(OC)cc3[N+](=O)[O-])ccc21
- IC50 [1]: > 10000 nM

SMILES: CCn1c2ccccc2c2cc(S(=O)(=O)Nc3cc(OC)ccc3OC)ccc21
- IC50 [2]: 49 nM
- IC50 [3]: 219 nM
- IC50 [1]: 61 nM
- IC50 [4]: 195 nM
- IC50 [5]: 98 nM
- IC50 [6]: 780 nM
- IC50 [7]: 365 nM

SMILES: CCn1c2ccccc2c2cc(NS(=O)(=O)c3cc(OC)ccc3OC)ccc21
- IC50 [1]: 603 nM
